Consider two compounds from PMC4475445 (Journal of immunology (Baltimore, Md. : 1950), 2015).

The subject of series [1] is BMMΦ. Kind of series: Apoptosis assay. As to conditions: wild-type and Btk-/-Tec-/- BMMΦ, several doses, Figure S2D. The series is classed as cell-based. In a few lines:
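Bone marrow was flushed from femurs and tibias of 6–15-week-old mice, red cells were lysed, and the cells were filtered and plated at 7.5 × 10^5 cells/ml. Cells were grown in DMEM with 10% heat-inactivated FBS, 10 mM Hepes and 10% CMG 12-14 conditioned medium as the M-CSF source, and re-plated on day 5. Apoptosis was scored by annexin V/7-AAD staining and flow cytometry.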

Series [2] deals with BMMΦ. Briefly: TLR-dependent cytokine secretion. The following applies: 30 min pretreatment, then LPS or CpG 16 h; wild-type and Btk-/-Tec-/- BMMΦ. The series is classed as cell-based, mouse.
The next series concerns the target T1, Bmx (Homo sapiens, UniProt P51813).
T1 sequence (P51813 1-675): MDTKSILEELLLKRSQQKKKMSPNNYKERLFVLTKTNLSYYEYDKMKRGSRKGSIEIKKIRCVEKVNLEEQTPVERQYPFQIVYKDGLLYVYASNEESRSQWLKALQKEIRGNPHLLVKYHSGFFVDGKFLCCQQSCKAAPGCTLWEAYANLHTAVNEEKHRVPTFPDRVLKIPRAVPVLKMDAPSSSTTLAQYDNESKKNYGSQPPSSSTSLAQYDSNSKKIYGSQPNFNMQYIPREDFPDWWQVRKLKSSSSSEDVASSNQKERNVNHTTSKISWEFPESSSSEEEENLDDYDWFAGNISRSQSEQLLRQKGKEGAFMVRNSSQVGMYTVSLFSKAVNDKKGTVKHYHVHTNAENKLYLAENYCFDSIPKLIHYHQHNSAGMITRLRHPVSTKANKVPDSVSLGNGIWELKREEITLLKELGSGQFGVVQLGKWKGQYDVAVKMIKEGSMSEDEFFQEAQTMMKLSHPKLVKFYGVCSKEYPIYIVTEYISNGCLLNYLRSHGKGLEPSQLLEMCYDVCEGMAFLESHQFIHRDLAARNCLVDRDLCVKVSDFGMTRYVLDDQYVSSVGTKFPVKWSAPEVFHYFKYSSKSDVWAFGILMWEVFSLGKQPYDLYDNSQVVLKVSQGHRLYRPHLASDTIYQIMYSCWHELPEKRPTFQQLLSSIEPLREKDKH
Kind of series: HotSpot radioisotope kinase assay. The series is classed as biochemical. The procedure, abridged: (§1)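 Radiometric HotSpot assay with P81 filter capture. Kinase was added to freshly prepared substrate with cofactors and preincubated 30 min at room temperature, then started with 33P-ATP, with ATP at Km or 10× Km. Reactions ran 2 hr at room temperature; unreacted phosphate was washed off with 0.1% phosphoric acid. Test compound: 10 doses, […] serial dilution from 10 μM. Duplicates; staurosporine positive control.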

In another series the test system is Tec kinases. Kind of series: Kinase selectivity panel. The series is classed as biochemical. The following applies: 1μM test concentration, 10 μM 33P-ATP; Supplemental Table 2. The procedure, abridged:
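Test compound was dissolved in DMSO and tested at 1 μM final. Each kinase was added to fresh substrate with cofactors in reaction buffer and preincubated 30 min at room temperature. Reactions were started with 10 μM 33P-ATP and ran 2 hr at room temperature. After termination, unreacted phosphate was washed off with 0.1% phosphoric acid and bound label was read by P81 filtration. Run in duplicate; 10 μM staurosporine positive control.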

The target in another series is Btk (Homo sapiens, UniProt Q06187). Briefly: HotSpot radioisotope kinase assay. The series is classed as biochemical. In a few lines: as §1
Btk, sequence (Q06187 whole entry): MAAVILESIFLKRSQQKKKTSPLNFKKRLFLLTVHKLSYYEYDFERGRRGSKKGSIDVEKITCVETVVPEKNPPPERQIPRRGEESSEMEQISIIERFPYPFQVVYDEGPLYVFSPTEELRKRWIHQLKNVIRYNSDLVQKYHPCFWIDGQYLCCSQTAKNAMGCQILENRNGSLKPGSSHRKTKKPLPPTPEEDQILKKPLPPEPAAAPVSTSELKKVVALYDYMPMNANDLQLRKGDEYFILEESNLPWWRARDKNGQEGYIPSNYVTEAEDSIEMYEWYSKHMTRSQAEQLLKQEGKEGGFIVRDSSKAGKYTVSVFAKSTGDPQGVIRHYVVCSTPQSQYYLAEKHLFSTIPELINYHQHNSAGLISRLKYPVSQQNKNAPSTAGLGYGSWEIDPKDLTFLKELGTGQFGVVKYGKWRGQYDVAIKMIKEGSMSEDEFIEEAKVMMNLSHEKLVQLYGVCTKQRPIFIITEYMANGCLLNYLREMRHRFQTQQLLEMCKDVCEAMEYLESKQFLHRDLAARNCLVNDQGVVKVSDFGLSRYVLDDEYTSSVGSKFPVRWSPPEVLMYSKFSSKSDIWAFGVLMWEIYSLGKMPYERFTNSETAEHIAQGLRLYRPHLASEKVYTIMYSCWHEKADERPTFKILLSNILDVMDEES
For a further series, the target named is T2, Tec (Homo sapiens, UniProt P42680).
T2 sequence (P42680 1-631): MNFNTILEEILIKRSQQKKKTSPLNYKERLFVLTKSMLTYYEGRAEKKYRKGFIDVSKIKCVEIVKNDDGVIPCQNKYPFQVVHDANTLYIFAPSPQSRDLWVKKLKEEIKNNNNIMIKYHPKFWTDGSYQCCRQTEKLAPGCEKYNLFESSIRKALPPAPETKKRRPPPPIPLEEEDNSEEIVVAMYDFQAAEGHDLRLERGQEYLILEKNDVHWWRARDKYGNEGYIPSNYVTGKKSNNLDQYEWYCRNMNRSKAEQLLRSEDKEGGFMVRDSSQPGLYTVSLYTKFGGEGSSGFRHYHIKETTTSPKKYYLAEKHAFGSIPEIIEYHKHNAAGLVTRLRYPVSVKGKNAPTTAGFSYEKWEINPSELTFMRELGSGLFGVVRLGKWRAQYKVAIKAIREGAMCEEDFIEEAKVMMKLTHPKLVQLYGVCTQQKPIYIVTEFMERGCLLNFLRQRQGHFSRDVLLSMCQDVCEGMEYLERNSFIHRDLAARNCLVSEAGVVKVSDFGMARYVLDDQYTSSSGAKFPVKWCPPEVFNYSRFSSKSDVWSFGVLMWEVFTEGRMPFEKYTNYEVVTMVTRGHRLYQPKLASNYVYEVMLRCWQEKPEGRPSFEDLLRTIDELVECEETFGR
Kind of series: HotSpot radioisotope kinase assay. The series is classed as biochemical. In a few lines: as §1

A further series concerns the target T3, ITK (Homo sapiens, UniProt Q08881).
T3 sequence (Q08881 1-620): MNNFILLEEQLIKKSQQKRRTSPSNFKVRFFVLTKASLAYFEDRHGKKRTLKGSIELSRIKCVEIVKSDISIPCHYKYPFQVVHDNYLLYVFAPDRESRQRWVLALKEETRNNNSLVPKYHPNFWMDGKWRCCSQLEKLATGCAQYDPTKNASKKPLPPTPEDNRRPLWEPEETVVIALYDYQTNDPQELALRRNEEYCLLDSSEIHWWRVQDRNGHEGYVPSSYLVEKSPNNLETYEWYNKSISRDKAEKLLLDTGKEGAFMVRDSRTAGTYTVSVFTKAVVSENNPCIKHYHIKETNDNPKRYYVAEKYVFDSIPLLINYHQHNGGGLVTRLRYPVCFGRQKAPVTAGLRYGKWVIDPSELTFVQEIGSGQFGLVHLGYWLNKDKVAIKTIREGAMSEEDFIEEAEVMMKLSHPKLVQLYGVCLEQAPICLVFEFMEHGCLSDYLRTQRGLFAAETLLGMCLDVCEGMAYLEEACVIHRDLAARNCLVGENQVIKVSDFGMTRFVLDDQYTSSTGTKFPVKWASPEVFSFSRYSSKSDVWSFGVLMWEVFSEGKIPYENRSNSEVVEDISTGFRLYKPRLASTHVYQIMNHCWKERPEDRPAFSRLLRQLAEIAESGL
Briefly: HotSpot radioisotope kinase assay. The series is classed as biochemical. In a few lines: as §1

Regarding `C=CC(=O)Nc1cccc(Nc2nc(Nc3ccc(OCCOC)cc3)ncc2F)c1` [CC-292], the “Percentage of dead (7-AAD positive) or apoptotic (Annexin V positive) cells” value in the series on BMMΦ [1] is “did not alter”. In the series on BMMΦ [2], the “TLR-dependent secretion of IL6” value is recorded as “decreased” and the “TLR-dependent secretion of TNF” value is on record as “decreased”.
Usually IC50 stands for the concentration that inhibits the measured activity by half. Lower therefore signals higher potency. Regarding `C=CC(=O)Nc1cccc(Nc2nc(Nc3ccc(OCCOC)c(F)c3)ncc2F)c1` [Compound1, N-(3-((5-fluoro-2-((3-fluoro-4-(2-methoxyethoxy)phenyl)amino)pyrimidin-4-yl)amino)phenyl)acrylamide], the IC50 is 2.1 nM against Bmx, 12.5 nM against Btk, 22 nM against Tec and 172 nM against ITK. The Kinase selectivity entry in the series with Tec kinases is reported as “highly selective for Tec kinases”.
